Results taken from ChEMBL document CHEMBL3867444, “Design and synthesis of new potent PTP1B inhibitors with the skeleton of 2-substituted imino-3-substituted-5-heteroarylidene-1,3-thiazolidine-4-one: Part I” (Eur J Med Chem, 2016).

Tests used:
[1] = target: T1, Tyrosine-protein phosphatase non-receptor type 1 (Homo sapiens) (UniProt P18031); test: Inhibition of human recombinant GST-tagged PTP1B catalytic domain expressed in Escherichia coli BL21-[…] plus (DE3) at 20 ug/ml using pNPP as substrate relative to control
T1 sequence (whole entry): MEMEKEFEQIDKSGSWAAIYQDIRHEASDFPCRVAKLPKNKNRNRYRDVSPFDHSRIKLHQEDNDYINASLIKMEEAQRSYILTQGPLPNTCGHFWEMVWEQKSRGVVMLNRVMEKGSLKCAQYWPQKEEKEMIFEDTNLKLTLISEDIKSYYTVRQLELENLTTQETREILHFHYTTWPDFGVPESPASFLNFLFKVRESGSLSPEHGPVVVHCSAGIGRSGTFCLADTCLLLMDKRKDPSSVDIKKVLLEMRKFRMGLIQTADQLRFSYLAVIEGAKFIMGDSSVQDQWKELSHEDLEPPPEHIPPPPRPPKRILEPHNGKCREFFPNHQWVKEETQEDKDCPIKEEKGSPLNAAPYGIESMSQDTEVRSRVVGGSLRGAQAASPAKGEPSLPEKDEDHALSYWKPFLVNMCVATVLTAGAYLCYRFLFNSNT

[2] = target: T1, Tyrosine-protein phosphatase non-receptor type 1 (Homo sapiens); test: Inhibition of human recombinant GST-tagged PTP1B catalytic domain expressed in Escherichia coli BL21-[…] plus (DE3) at 5 ug/ml using pNPP as substrate relative to control
[3] = target: T2, Tyrosine-protein phosphatase non-receptor type 1 (Homo sapiens, UniProt P18031); test: Inhibition of human recombinant GST-tagged PTP1B catalytic domain expressed in Escherichia coli BL21-[…] plus (DE3) using pNPP as substrate
T2 sequence (P18031 whole entry): T1 sequence (whole entry)

[4] = target: T3, M-phase inducer phosphatase 2 (Homo sapiens) (UniProt P30305); test: Inhibition of human recombinant GST-tagged CDC25B assessed as reduction in dephosphorylation of florigenic phosphatase substrate at 5 ug/ml preincubated for 1 hr followed by substrate addition measured after 1 hr by fluorescence assay relative to control
T3 sequence (whole entry): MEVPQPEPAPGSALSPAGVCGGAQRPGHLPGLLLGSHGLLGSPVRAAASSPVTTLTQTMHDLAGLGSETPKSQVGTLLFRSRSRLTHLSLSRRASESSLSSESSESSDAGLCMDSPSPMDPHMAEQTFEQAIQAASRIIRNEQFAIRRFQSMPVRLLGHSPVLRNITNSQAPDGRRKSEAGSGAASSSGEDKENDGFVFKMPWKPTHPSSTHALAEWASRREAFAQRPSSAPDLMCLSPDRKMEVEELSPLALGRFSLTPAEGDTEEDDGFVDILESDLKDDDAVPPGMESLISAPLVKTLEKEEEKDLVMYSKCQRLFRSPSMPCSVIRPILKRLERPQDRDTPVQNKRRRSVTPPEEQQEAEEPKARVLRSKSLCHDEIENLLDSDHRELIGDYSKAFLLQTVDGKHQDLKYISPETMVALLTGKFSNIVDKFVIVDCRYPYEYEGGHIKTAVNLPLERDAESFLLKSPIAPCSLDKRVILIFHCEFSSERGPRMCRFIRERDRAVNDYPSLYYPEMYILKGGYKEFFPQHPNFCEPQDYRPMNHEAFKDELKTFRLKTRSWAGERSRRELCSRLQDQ

[5] = target: T4, M-phase inducer phosphatase 2 (Homo sapiens, UniProt P30305); test: Inhibition of human recombinant GST-tagged CDC25B assessed as reduction in dephosphorylation of florigenic phosphatase substrate preincubated for 1 hr followed by substrate addition measured after 1 hr by fluorescence assay
T4 sequence (P30305 whole entry): T3 sequence (whole entry)
Summary of the method: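 Purified GST-CDC25B fusion protein was preincubated with compound for 1 h, then fluorescein diphosphate (5mM) was added. Fluorescence was read within the linear range of the reaction after 1 h at room temperature. Na₃VO₄ served as positive control and DMSO as negative control.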

[6] = target: T2, Tyrosine-protein phosphatase non-receptor type 1; test: Inhibition of PTP1B (unknown origin)

| Compound | inhibition [1] [%] | inhibition [2] [%] | IC50 [3] [µM] | inhibition [4] [%] | IC50 [5] [µM] | IC50 [6] [µM] |
| --- | --- | --- | --- | --- | --- | --- |
| Cc1cc(I)cc2c1NC(c1cccc(N)c1)C1CC=CC21 (stereo not given) |  |  |  |  |  | 7.5 |
| CC(C)N1C(=O)/C(=C/c2ccc(OCCN(C)c3ccccn3)cc2)S/C1=N\O | 67.5 | 19.3 |  | 98.5 | 2.47 |  |
| SODIUM ORTHOVANAD |  |  |  |  | 0.91 |  |
| CC/N=C1\S/C(=C\c2ccc(OCCN(C)c3ccccn3)cc2)C(=O)N1CC | 42.1 |  |  |  |  |  |
| CCOC(=O)c1c(C)[nH]c(/C=C2\S/C(=N/O)N(C(C)C)C2=O)c1C | 95.8 | 49 |  | 80.2 | 5.83 |  |

Continued, values first:

| inhibition [1] [%] | inhibition [2] [%] | IC50 [3] [µM] | inhibition [4] [%] | IC50 [5] [µM] | IC50 [6] [µM] | Compound |
| --- | --- | --- | --- | --- | --- | --- |
| 28.4 |  |  |  |  |  | CCOC(=O)c1c(C)[nH]c(/C=C2\S/C(=N\c3ccc(C)cc3)N(c3ccc(C)cc3)C2=O)c1C |
| 96.3 | 74.2 | 6.83 | 82.8 | 3.39 |  | CCOC(=O)c1c(C)[nH]c(/C=C2\S/C(=N\c3cccc(F)c3)N(c3cccc(F)c3)C2=O)c1C |
| 99.9 | 81.1 | 8.66 | 83.7 | 1.66 |  | CCOC(=O)c1c(C)[nH]c(/C=C2\S/C(=N\c3ccccc3)N(c3ccccc3)C2=O)c1C |
| 98.7 | 47.7 |  | 76.5 | 2.74 |  | CCOC(=O)c1c(C)[nH]c(/C=C2\S/C(=N\c3ccc(OC)cc3)N(c3ccc(OC)cc3)C2=O)c1C |
| 98.3 | 45 |  | 64.2 | 3.66 |  | CCOC(=O)c1c(C)[nH]c(/C=C2\S/C(=N\c3ccccc3F)N(c3ccccc3F)C2=O)c1C |
| 94.5 | 82.7 | 6.09 | 84.7 | 2.87 |  | CCOC(=O)c1c(C)[nH]c(/C=C2\S/C(=N\c3ccc(F)cc3)N(c3ccc(F)cc3)C2=O)c1C |
